# Assay results from different studies.
# Compare with care: the assays were run in different laboratories.
# rep papain-like protease: Replicase polyprotein 1ab, papain-like protease (rep, Porcine epidemic diarrhea virus, UniProt P0C6Y4)
# SLC6A4: Sodium-dependent serotonin transporter (SLC6A4, Homo sapiens, UniProt P31645)
SMILES,target,test,conditions,endpoint,value
COc1cc(CNC(=O)c2ccccc2SC)cc(Br)c1OC,rep papain-like protease,"enzyme activity, inhibitor, FRET",10 µM,inhibition,18.8%
Cc1cc(O)c(-c2ccc([C@@H](C)CN(C)C)cc2)c2c1[nH]c(=O)c1sccc12,"SRSF protein kinase 2 (SRPK2, Homo sapiens, UniProt P78362)","enzyme activity, inhibitor",0.1 µM,inhibition,-3.6%
CCOC(=O)[C@@]12C[C@@H]1[C@@H](n1cnc3c(NCCO)nc(C#Cc4ccc(Cl)s4)nc31)[C@H](O)[C@@H]2O,SLC6A4,"ligand displacement, radioligand",10 µM,inhibition,-8%
COc1cc(CNC(=O)c2ccco2)cc(Br)c1OC,"Replicase polyprotein 1ab, main protease (rep, Porcine epidemic diarrhea virus, UniProt P0C6Y4)","enzyme activity, inhibitor, FRET",10 µM,inhibition,64.9%
C1=C/COCc2cc(ccc2OCCN2CCCC2)Nc2nccc(n2)-c2cccc(c2)COC/1,"Calcium/calmodulin-dependent protein kinase type 1D (CAMK1D, Homo sapiens, UniProt Q8IU85)",binding,0.1 µM,remaining binding,63%
CCOC(=O)[C@@]12C[C@@H]1[C@@H](n1cnc3c(NCCCCCc4ccccc4)nc(C#Cc4ccccc4)nc31)[C@H](O)[C@@H]2O,SLC6A4,"ligand displacement, radioligand","10 µM, cell membranes",inhibition,27%
CCCCC(=O)Nc1ccc(-c2ccc3ncn(CCC)c(=O)c3c2)cn1,"Mitogen-activated protein kinase kinase kinase 20 (MAP3K20, Homo sapiens, UniProt Q9NYL2)","binding, competition with immobilised ligand",0.5 µM,remaining binding,54%
COc1cc(CNC(=O)c2nccs2)cc(Br)c1OC,rep papain-like protease,"enzyme activity, inhibitor, FRET",10 µM,inhibition,10.3%
CNC(=O)[C@@]12C[C@@H]1[C@@H](n1cnc3c(NCc4cccc(Cl)c4)nc(C#Cc4ccc(Cl)s4)nc31)[C@H](O)[C@@H]2O,SLC6A4,"ligand displacement, radioligand",10 µM,inhibition,10%
